ChEMBL document CHEMBL2321666, “Discovery of a Series of Thiazole Derivatives as Novel Inhibitors of Metastatic Cancer Cell Migration and Invasion” (ACS Med Chem Lett, 2013)
The source made the active and inactive calls. The calls are words filed in the database; no cut-off is given here.

Columns and labels:
[1] = system: HeLa; experiment: Inhibition of cell migration in human HeLa cells assessed as total number of cells at 10 uM after 24 hrs by transwell migration assay relative to control; type: functional
[2] = system: HeLa; experiment: Cytotoxicity against human HeLa cells assessed as colony formation at 10 uM after 2 weeks relative to control; type: cell-based; conditions: 336 h
[3] = system: MDA-MB-231; experiment: Inhibition of cell migration in human MDA-MB-231 cells assessed as total number of cells at 10 uM after 24 hrs by transwell migration assay relative to control; values are per cent of control; conditions: MDA-MB-231, 24 h
[4] = system: MDA-MB-231; experiment: Inhibition of cell invasion in human MDA-MB-231 cells assessed as total number of cells at 10 uM after 24 hrs by matrigel invasion assay relative to control; type: functional; conditions: MDA-MB-231, 24 h
[5] = system: MDA-MB-231; experiment: Inhibition of cell migration in human MDA-MB-231 cells assessed as total number of cells after 24 hrs by transwell migration assay; type: functional, cell-based; conditions: for IC50: MDA-MB-231, 24 h
In short: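 Dose-response transwell migration in MDA-MB-231 cells: 2.5 × 10^4 cells in serum-free upper chamber, 5% FBS in the lower chamber.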

[6] = system: MDA-MB-231; experiment: Cytotoxicity against human MDA-MB-231 cells assessed as colony formation at 10 uM after 2 weeks relative to control; type: cell-based; conditions: mda-mb-231, 336 h
In short: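 Clonogenic assay: MDA-MB-231 cells grown for 14 days in six-well plates with or without 10 μM compound. Colony formation expressed as % of DMSO vehicle control.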

[7] = system: MDA-MB-231; experiment: Inhibition of serum-induced actin-rich membrane protrusion in human MDA-MB-231 cells assessed as reduction of f-actin intensity at 10 uM after overnight incubation by fluorescent microscopic analysis; type: functional
In short: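 MDA-MB-231 cells serum-starved with or without 10 μM compound, then serum-stimulated for 2 h to induce actin-rich membrane protrusions. F-actin was stained and imaged by fluorescence microscopy, and f-actin intensity was quantified against DMSO-treated cells.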

[8] = system: A549; experiment: Inhibition of cell migration in human A549 cells assessed as total number of cells at 10 uM after 24 hrs by transwell migration assay relative to control; type: functional; conditions: A549, 24 h
[9] = system: MDA-MB-231; experiment: Reduction of fascin localization in actin-rich membrane protrusion in human MDA-MB-231 cells at 10 uM by immuno fluorescence microscopic analysis; type: functional, cell-based

Compound	level, % of control at 10 µM [3] [%]	Activity [6] [%]	also measured
CCn1c(-c2ccccc2)cs/c1=N/C(=O)c1cccs1	32.1	97.7	inhibition at 10 µM [1]: 60%; Activity [2]: 45%; inhibition at 10 µM [4]: 40%; IC50 [5]: 2.08 µM
CCCCCCCCCCCC(=O)Nc1nc(-c2ccccc2)cs1	28.3	71.5	inhibition at 10 µM [1]: 60%; Activity [2]: Non-toxic; inhibition at 10 µM [4]: 40%; IC50 [5]: 1.01 µM
CCCCCCCCCCCC(=O)N(C)c1nc(-c2ccccc2)cs1	80	111.1	–
CN(C(=O)C1CCCC1)c1nc(-c2ccccc2)cs1	54.3	132.4	–
COc1cc(OC)c(-c2cs/c(=N/C(=O)c3ccccc3)n2C)c(OC)c1	40.6	94	–
Cc1ccc(-c2csc(N)n2)c(C)c1	45.5	110.9	–
O=C(Nc1nc(-c2ccccc2)cs1)c1cccnc1	80.8	102.8	–
Cn1c(-c2ccccc2)cs/c1=N/C(=O)c1cccs1	43.3	85	–
Nc1nc(-c2ccccc2)cs1	86	103.6	–
CN(C(=O)c1ccccc1)c1nc(-c2ccccc2)cs1	39.2	123.4	inhibition at 10 µM [1]: 60%; inhibition at 10 µM [4]: 40%; IC50 [5]: 0.366 µM
COc1ccc(C(=O)N(C)c2nc(-c3ccccc3)cs2)cc1OC	43.5	97.1	–
CCCCCC(=O)N(C)c1nc(-c2ccccc2)cs1	71.4	127.5	–
COc1cc(C(=O)/N=c2/scc(-c3ccccc3)n2C)cc(OC)c1OC	26.5	75.4	–
O=C(Nc1nc(-c2ccccc2)cs1)c1ccc(Cl)cc1	78	95	–
Cc1ccc(-c2cs/c(=N/C(=O)c3ccccc3)n2C)c(C)c1	14.3	120.9	inhibition at 10 µM [7]: 55%; inhibition at 10 µM [1]: 80%; Activity [2]: 85%; inhibition at 10 µM [4]: 60%; inhibition at 10 µM [8]: 80%; Activity [9]: Active; inhibition [5]: Dose-dependent effect; IC50 [5]: 0.176 µM
CCCCCC(=O)Nc1nc(-c2ccccc2)cs1	75.2	90.7	–
O=C(Nc1nc(-c2ccccc2)cs1)c1ccncc1	32.3	95.5	inhibition at 10 µM [1]: 60%; inhibition at 10 µM [4]: 40%; IC50 [5]: 2.87 µM
Cn1c(-c2ccccc2)cs/c1=N/C(=O)c1ccc(Br)cc1	59.7	63.8	–
CN(C(=O)C1CCCCC1)c1nc(-c2ccccc2)cs1	72.7	97.5	–
COc1ccc(C(=O)Nc2nc(-c3ccccc3)cs2)cc1OC	18.6	57.3	–

Compound	level, % of control at 10 µM [3] [%]	Activity [6] [%]	also measured
O=C(Nc1nc(-c2ccccc2)cs1)c1ccc(Br)cc1	103	98.6	–
O=C(Nc1nc(-c2ccccc2)cs1)c1ccco1	88	98.8	–
Cn1c(-c2ccccc2)cs/c1=N/C(=O)c1cccnc1	62	111.5	–
Cn1c(-c2ccccc2)cs/c1=N/C(=O)c1ccc(Cl)cc1	28.1	98.2	inhibition at 10 µM [1]: 60%; inhibition at 10 µM [4]: 40%; IC50 [5]: 1.12 µM
COc1cc(C(=O)Nc2nc(-c3ccccc3)cs2)cc(OC)c1OC	46.5	80.9	–
O=C(Nc1nc(-c2ccccc2)cs1)C1CCCCC1	92.7	103.4	–
Cn1c(-c2ccccc2)cs/c1=N/C(=O)c1ccco1	77.6	107.3	–
Cc1ccc(-c2csc(N(C)C(=O)c3cccs3)n2)c(C)c1	72.2	97.7	–
O=C(Nc1nc(-c2ccccc2)cs1)c1cccs1	34.5	85.9	inhibition at 10 µM [1]: 60%; inhibition at 10 µM [4]: 40%; IC50 [5]: 2.49 µM
COc1cc(OC)c(-c2csc(N(C)C(=O)c3ccccc3)n2)c(OC)c1	91.5	110.4	–
Cc1ccc(-c2csc(NC(=O)c3cccs3)n2)c(C)c1	40.9	67.5	–
O=C(Nc1nc(-c2ccccc2)cs1)c1ccccc1	31.3	105.2	inhibition at 10 µM [1]: 60%; inhibition at 10 µM [4]: 40%; IC50 [5]: 1.29 µM
Cc1ccc(-c2cs/c(=N/C(=O)c3cccs3)n2C)c(C)c1	37.1	102.3	–
COc1cc(OC)c(-c2csc(NC(=O)c3ccccc3)n2)c(OC)c1	59.2	108.8	–
CCN(C(=O)c1ccco1)c1nc(-c2ccccc2)cs1	54.5	96.5	–
COc1ccc(C(=O)/N=c2/scc(-c3ccccc3)n2C)cc1OC	35.9	40.9	–
Cc1ccc(-c2csc(NC(=O)c3ccccc3)n2)c(C)c1	33.7	85	inhibition at 10 µM [1]: 60%; inhibition at 10 µM [4]: 40%; IC50 [5]: 0.839 µM
Cn1c(-c2ccccc2)cs/c1=N/C(=O)c1ccccc1	13	25.2	inhibition at 10 µM [1]: 60%; Activity [2]: Toxic; inhibition at 10 µM [4]: 40%; IC50 [5]: 0.189 µM
O=C(Nc1nc(-c2ccccc2)cs1)C1CCCC1	68.2	99.8	–
CN(C(=O)c1ccc(Br)cc1)c1nc(-c2ccccc2)cs1	78.2	107.7	–
